pIC50, pKi: −log10 of the molar value. Where “and” joins values, the source holds several entries; their conditions need not be identical. Equal entries are not always repeated.
Legend:
Cannabinoid receptor 1 [1] = molecular target: T1, Cannabinoid receptor 1 (Homo sapiens, UniProt P21554); test: Antagonist activity at recombinant human CB1 receptor expressed in HEK293 cell membranes assessed as inhibition of CP55940-induced [35S]GTPgammaS binding preincubated for 1 hr followed by CP55940 addition and subsequent incubation with [35S]GTPgammaS measured after 30 mins by scintillation spectrometry
T1 sequence (P21554 whole entry): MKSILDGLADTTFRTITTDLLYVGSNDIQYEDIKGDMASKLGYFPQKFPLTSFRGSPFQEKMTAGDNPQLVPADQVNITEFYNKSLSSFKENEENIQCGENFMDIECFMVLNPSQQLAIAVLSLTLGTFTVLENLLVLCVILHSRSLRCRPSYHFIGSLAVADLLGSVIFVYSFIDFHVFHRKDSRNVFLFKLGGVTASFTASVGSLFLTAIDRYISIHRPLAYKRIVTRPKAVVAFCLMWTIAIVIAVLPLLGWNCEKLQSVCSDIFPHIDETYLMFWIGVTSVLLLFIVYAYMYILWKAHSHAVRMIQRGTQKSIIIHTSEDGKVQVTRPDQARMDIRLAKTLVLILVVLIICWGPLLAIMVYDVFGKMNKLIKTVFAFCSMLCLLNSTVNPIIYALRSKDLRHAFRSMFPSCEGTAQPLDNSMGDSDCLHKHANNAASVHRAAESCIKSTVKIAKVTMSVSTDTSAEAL
Procedure, shortened: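 Antagonism was measured by [35S]GTPγS binding at 30 °C on membranes of HEK-293 cells stably expressing recombinant human CB1.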

Cannabinoid receptor 1 [2] = molecular target: T1, Cannabinoid receptor 1; test: Displacement of [3H]CP55940 from recombinant human CB1 receptor expressed in beta-galactosidase expressing CHOK1 cell membranes after 60 mins by scintillation spectrometry

| Compound | pIC50 (Cannabinoid receptor 1 [1]) | pKi (Cannabinoid receptor 1 [2]) |
| --- | --- | --- |
| Cc1c(C(=O)N[C@@H]2CCCC[C@@H]2O)nc(-c2ccc(Cl)cc2Cl)n1-c1ccc(OS(=O)(=O)CCC(F)(F)F)cc1 | 8.80 |  |
| Cc1c(C(=O)N[C@@H]2CCCC[C@@H]2N(C)C)nc(-c2ccc(Cl)cc2Cl)n1-c1ccc(OS(=O)(=O)CCC(F)(F)F)cc1 | 7.10 and 7.08 | 8.60 |
| Cc1c(C(=O)NN2CCCCC2)nc(-c2ccc(Cl)cc2Cl)n1-c1ccc(OCCC(F)(F)F)cc1 | 8.30 | 9.10 |
| Cc1c(C(=O)NN2CCCCC2)nc(-c2ccc(Cl)cc2Cl)n1-c1ccc(OCCCC(F)(F)F)cc1 |  | 9.70 |
| CCCCS(=O)(=O)Oc1ccc(-n2c(-c3ccc(Cl)cc3Cl)nc(C(=O)NN3CCCCC3)c2C)cc1 |  | 9.90 |
| Cc1c(C(=O)NN2CCCCC2)nc(-c2ccc(Cl)cc2Cl)n1-c1ccc(OS(=O)(=O)CCCC(F)(F)F)cc1 |  | 10.00 |
| Cc1c(C(=O)N[C@H]2CCC[C@H](O)C2)nc(-c2ccc(Cl)cc2Cl)n1-c1ccc(OS(=O)(=O)CCC(F)(F)F)cc1 | 8.90 |  |
| Cc1c(C(=O)N[C@@H]2CCCC[C@H]2O)nc(-c2ccc(Cl)cc2Cl)n1-c1ccc(OS(=O)(=O)CCC(F)(F)F)cc1 |  | 9.70 |
| Cc1c(C(=O)N[C@H]2CCCC[C@H]2N)nc(-c2ccc(Cl)cc2Cl)n1-c1ccc(OS(=O)(=O)CCC(F)(F)F)cc1 | 8.20 | 9.50 |
| Cc1c(C(=O)Nc2ccc(F)nc2)nc(-c2ccc(Cl)cc2Cl)n1-c1ccc(OS(=O)(=O)CCC(F)(F)F)cc1 |  | 10.00 |
| Cc1c(C(=O)Nc2ccc(C(F)(F)F)cn2)nc(-c2ccc(Cl)cc2Cl)n1-c1ccc(OS(=O)(=O)CCC(F)(F)F)cc1 |  | 9.90 |
| Cc1c(C(=O)NN2CCCCC2)nc(-c2ccc(Cl)cc2Cl)n1-c1ccc(OS(=O)(=O)CCC(C)(C)C)cc1 | 8.70 | 9.30 |
| Cc1c(C(=O)NN2CCCCC2)nc(-c2ccc(Cl)cc2Cl)n1-c1ccc(OS(=O)(=O)CCC(F)(F)F)cc1 |  | 9.90 |

— BindingDB's records for doi:10.1021/acs.jmedchem.7b00861 (Leiden University, 2017)
